Bioassay records from PubChem BioAssay.
CSN inh – CSN deneddylation inhibition; Q92905; inhibition, % at 12.5 µM; actives 0.38% (n = 360,000); Purified CSN, SCF-Nedd8-OG deneddylation, fluorescence polarization;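 active = pattern-corrected inhibition above about 35%, with an unprinted fluorescence ratio check between 0.5 and 1.5, limit read from the data, passing the limit was not always enough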;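 also: 0% = enzyme with substrate and 100% = substrate without enzyme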
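Assay system: purified human Csn5 enzyme expressed in HEK293T cells; Input: 0.24 nM Csn5 enzyme, final concentration; Reagent: 10 nM SCFSkp2-Nedd8OG; Compound dosing: 12.5 µM single point; Times: reaction 90 min, room temperature; Technique: fluorescence polarization readout.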
IDE cell inh – inhibitors of human insulin-degrading enzyme in cells | actives 0.41% (n = 320,000) | P14735 | AID 434962 | HEK cells, FAbetaB cleavage, fluorescence polarization | inhibition, % at 5.59 µM;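 active = percent inhibition above the average of all tested compounds plus 3 SD, set per screening campaign, cut at about 16% in these data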;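 also: IDE supplied by intact live HEK cells; FP after avidin binding of uncleaved biotin substrate so inhibition keeps polarization high; 0% = DMSO wells and 100% = 60 µM reference IDE inhibitor Ii1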
Target sequence (P14735 whole entry, looked up): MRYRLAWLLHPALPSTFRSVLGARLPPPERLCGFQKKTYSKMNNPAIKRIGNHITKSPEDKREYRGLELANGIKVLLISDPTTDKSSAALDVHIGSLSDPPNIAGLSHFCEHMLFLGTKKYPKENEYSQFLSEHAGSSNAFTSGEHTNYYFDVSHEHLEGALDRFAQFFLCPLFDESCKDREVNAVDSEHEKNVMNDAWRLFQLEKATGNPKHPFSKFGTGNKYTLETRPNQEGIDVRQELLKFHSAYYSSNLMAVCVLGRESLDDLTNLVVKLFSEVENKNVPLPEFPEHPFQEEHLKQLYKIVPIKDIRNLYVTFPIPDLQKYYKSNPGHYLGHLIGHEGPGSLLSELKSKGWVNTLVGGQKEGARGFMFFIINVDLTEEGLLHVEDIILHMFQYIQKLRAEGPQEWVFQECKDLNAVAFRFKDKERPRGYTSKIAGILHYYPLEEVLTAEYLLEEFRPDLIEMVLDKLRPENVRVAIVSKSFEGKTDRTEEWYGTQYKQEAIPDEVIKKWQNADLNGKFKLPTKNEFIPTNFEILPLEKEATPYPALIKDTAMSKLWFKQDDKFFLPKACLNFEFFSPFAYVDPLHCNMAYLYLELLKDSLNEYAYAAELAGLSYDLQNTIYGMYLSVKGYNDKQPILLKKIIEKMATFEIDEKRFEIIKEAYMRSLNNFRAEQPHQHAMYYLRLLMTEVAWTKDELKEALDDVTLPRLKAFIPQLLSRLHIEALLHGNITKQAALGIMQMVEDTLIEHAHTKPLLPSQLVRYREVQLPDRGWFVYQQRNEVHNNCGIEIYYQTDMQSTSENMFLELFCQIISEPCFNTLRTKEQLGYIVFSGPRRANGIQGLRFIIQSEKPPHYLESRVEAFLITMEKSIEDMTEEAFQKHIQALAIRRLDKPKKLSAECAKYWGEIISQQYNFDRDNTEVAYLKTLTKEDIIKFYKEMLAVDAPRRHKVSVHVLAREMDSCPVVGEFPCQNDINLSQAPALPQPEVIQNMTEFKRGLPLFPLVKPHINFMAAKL
TPT1 inh – C. albicans TPT1 enzyme inhibition | recombinant caTPT1, FP RNA substrate dephosphorylation | inhibition, % at 5 µM | actives 0.81% (n = 300,000);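 active = inhibition above the mean of all tested compounds plus 3 SD, set per screening campaign, cut at about 24% in these data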;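 also: plate controls were DMSO alone for no effect and ferristatin control at 100 nM for full effect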
IDE act – IDE (human) activation, cell-based | P14735 | HEK cells, FAbeta-B cleavage, fluorescence polarization; 0% vehicle, 100% cell-free pure enzyme wells | activation, % at 5.96 µM | actives 0.073% (n = 340,000) | AID 493087;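 active = activation above the mean of all tested compounds plus 3 SD, set per screening campaign, cut at about 17% in these data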
HNF4A DNA FP – change in binding of human HNF4 alpha to DNA; HNF4a-FITC DNA binding, fluorescence polarization, 1 h; P41235; activity change, % at 10 µM; actives 0.3% (n = 360,000); AID 1224865; in the data active = activity change above about 30%, passing the limit was not always enough
An asterisk follows results filed as active; . = not tested or not shown. A selection: hits, their analogues and other compounds. The true share with any hit is near 1.4%.

SMILES	CSN inh	IDE cell inh	TPT1 inh	IDE act	HNF4A DNA FP
Cc1cc(N2CCOCC2)ccc1/C=C1/SC(=O)NC1=O	-5	10	7	6	1
O=C(CNC(=O)c1ccc(Cl)c([N+](=O)[O-])c1)OCN1C(=O)c2ccccc2C1=O	-5	4	0	1	3
COc1ccccc1Cc1c(-c2ccccc2)nc2c(C)cc(Br)cn12	97*	.	.	.	9
Cc1cccc(N2CCN(C(=O)c3ccc4nccnc4c3)CC2C)c1 (stereo not drawn)	3	2	.	1	3
CCS(=O)(=O)Nc1ccc(-c2nnc(SCC(=O)c3ccc(NC(C)=O)c(OC)c3)o2)cc1	46*	-1	-5	4	2
O=c1[nH]ncc2c3ccccc3n(Cc3ccc(F)cc3)c12	-1	0	3	4	4
Cc1c(CCOC(=O)CC23CC4CC(CC(C4)C2)C3)sc[n+]1CC(=O)c1ccccc1	-2	0	1	0	-3
CCOC(=O)C1=C(O)/C(=C\c2ccc(CNS(=O)(=O)c3ccc(Br)cc3)o2)N=C1C	52*	-5	11	-3	16
O=C1C(F)=CC(COC(c2ccccc2)(c2ccccc2)c2ccccc2)OC1n1cc(F)c(=O)[nH]c1=O (stereo not drawn)	4	.	.	4	1
O=c1cc(-c2ccco2)oc2c1ccc1ccccc12	39*	4	1	-1	3
CCOC(=O)[C@]12CCCC=C1N(Cc1ccccc1)C(=O)[C@H](CC(=O)NCC1CCCCC1)C2	2	.	.	.	0
Cc1c(C)c2ccc(OCC(=O)NCc3ccccn3)cc2oc1=O	72*	0	-3	1	2
CC(C)CN(C(=O)COC(=O)CSc1ccc(Br)cc1)C1CCS(=O)(=O)C1 (stereo not drawn)	1	.	.	-1	2
Cc1noc(C)c1C(=O)NC(C)C12CC3CC(CC(C3)C1)C2 (stereo not drawn)	2	-2	-4	1	2
N#CC1=C(N)SC(N)=C(C#N)C1CCc1ccccc1	26	2	119*	-2	125
CCOC(=O)/C(C#N)=C\c1cc(C)n(-c2ccccc2)c1C	0	3	1	8	4
CCOC(=O)C1=C(CSc2nc(C)cc(C)c2C#N)OC(N)=C(C#N)C1c1ccccc1 (stereo not drawn)	5	7	2	2	1
C(=N\NC1=NCCN1)/c1ccncc1	4	1	0	9	0
Nc1cc(N)cc(C(=O)c2ccccc2)c1	3	.	.	.	9
Cc1ccc(CNC(=O)/C(C#N)=C/c2ccc(C)s2)cc1	2	0	-3	3	-1
Cc1cc(Oc2ccc(N)cn2)cc(C)c1Cl	8	-2	10	4	3
C[C@H](NC(=O)[C@@H]1CCCN1C(=O)[C@@H]1CCCN1C(=O)c1cccc2ccccc12)c1ccccc1	-2	.	.	.	2
O=C1NC[C@H](CC2CCCCC2)N(CCC23CC4CC(CC(C4)C2)C3)C1=O	66*	.	.	.	6
Cc1ccc(C(=O)NCC(c2ccc(F)cc2)N2CCOCC2)cc1 (stereo not drawn)	0	3	0	9	77*
COc1ccc2noc3c2c1C(=O)c1ccccc1-3	-79	-21	-32	38*	-105
SMILES	CSN inh	IDE cell inh	TPT1 inh	IDE act	HNF4A DNA FP
CC1C(=O)Nc2ccc(S(=O)(=O)N3CCCCCC3)cc21 (stereo not drawn)	0	-1	.	0	2
O=C(O)CCc1ccc(-c2ccc(Br)cc2)n1-c1ccc(O)cc1	39*	.	.	-3	2
Clc1ccc(C2=Nc3cc(Cl)ccc3OC2)cc1	-9	-1	2	15	68*
C1CCCCCC(=NNc2nn[nH]n2)CCCCC1	3	1	1	34*	4
O=C1c2cccc3c(O)ccc(c23)C(=O)N1c1ccc(Cl)cc1	-76	-32	-14	52*	-100
C=CCN1C(=O)C2(NC(=O)c3ccccc3N2)c2ccccc21 (stereo not drawn)	4	-5	-7	0	81*
O=C(N/N=C/c1sc(N2CCOCC2)nc1-c1ccccc1)c1ccccc1F	.	-1	-2	.	.
O=C1NC[C@H](CC2CCCCC2)N(CCc2cccc(F)c2)C1=O	38*	3	-3	7	4
